Tests used:
Homo sapiens [1] = experiment: Hepatotoxicity in healthy human assessed as elevated alkaline phosphatase level at 1000 […], po administered as single dose after 72 hrs; type: toxicity, organism-based; design: route oral; details: in vivo
Homo sapiens [2] = experiment: Absorption time lag in healthy human at 250 to 2000 […], po administered as single dose by HPLC method; type: ADME, organism-based; design: route oral; details: in vivo
Method in brief: (§1)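 Population PK model: one compartment, first-order absorption with lag time, first-order elimination, fitted to plasma HPLC concentrations from single oral doses of 250–2,000 mg in healthy fasting men. F for 250–500 mg was fixed at 1, and doses of 1,500–2,000 mg were assumed to share one F. Posterior predictive check used.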

[3] = Tmax in healthy human at […], po administered as single dose measured after 72 hrs by HPLC method; type: ADME, organism-based; design: route oral; details: in vivo
Method in brief: (§2)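 Healthy fasting male volunteers, two groups of six, each given two of three single oral capsule doses plus a random placebo, with a 2-week washout. About 12 blood samples were taken over 24 h, then at 48 and 72 h. Plasma was assayed by validated HPLC-UV (LLOQ 48 ng/ml). Noncompartmental analysis: Cmax/Tmax observed, AUC0-t* by linear trapezoid, λz from the terminal log-linear phase, AUC0-∞ = AUC0-t* + C*/λz.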

[4] = Terminal half life in healthy human at 500 mg, po administered as single dose measured after 72 hrs by HPLC method; details: in vivo, read-out: beta t1/2 (converted)
[5] = Tmax in healthy human at 1500 […], po administered as single dose measured after 72 hrs by HPLC method; type: ADME, organism-based; design: route oral; details: in vivo; method in brief: as §2
[6] = Relative bioavailability based on AUC (0 to infinity) in healthy human at 2000 […], po administered as single dose by HPLC method; type: ADME, organism-based; details: in vivo
Method in brief: (§3)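 Relative bioavailability is AUC0-∞ at the test dose relative to the group's reference dose: 250 mg for group 1 (1,000 and 1,750 mg), 500 mg for group 2 (1,500 and 2,000 mg). Same volunteers, single oral doses, plasma sampling to 72 h and HPLC-UV assay as above.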

[7] = Tmax in healthy human at 2000 mg, po administered as single dose measured after 72 hrs by HPLC method; details: in vivo
[8] = AUC (0 to t) in healthy human at 1750 […], po administered as single dose measured after 72 hrs by HPLC method; type: ADME, organism-based; design: time < 72 hr, route oral; details: plasma; method in brief: as §2
[9] = AUC (0 to infinity) in healthy human at 500 […], po administered as single dose measured after 72 hrs by HPLC method; type: ADME, organism-based; design: time infinity, route oral; details: plasma; method in brief: as §2
[10] = AUC (0 to t) in healthy human at 250 mg, po administered as single dose measured after 72 hrs by HPLC method; details: plasma
[11] = AUC (0 to infinity) in healthy human at 1000 mg, po administered as single dose measured after 72 hrs by HPLC method; details: plasma
[12] = Cmax in healthy human at 500 mg, po administered as single dose measured after 72 hrs by HPLC method; details: in vivo
[13] = AUC (0 to t) in healthy human at 1000 mg, po administered as single dose measured after 72 hrs by HPLC method; details: plasma
[14] = AUC (0 to infinity) in healthy human at 1500 mg, po administered as single dose measured after 72 hrs by HPLC method; details: plasma
[15] = AUC (0 to t) in healthy human at 2000 […], po administered as single dose measured after 72 hrs by HPLC method; type: ADME, organism-based; design: time < 72 hr, route oral; details: plasma; method in brief: as §2
[16] = First-order absorption rate constant in healthy human at 250 to 2000 mg, po administered as single dose by HPLC method; details: in vivo
[17] = Tmax in healthy human at 1750 mg, po administered as single dose measured after 72 hrs by HPLC method; details: in vivo
[18] = AUC (0 to infinity) in healthy human at 1750 mg, po administered as single dose measured after 72 hrs by HPLC method; details: plasma
[19] = AUC (0 to infinity) in healthy human at 2000 mg, po administered as single dose measured after 72 hrs by HPLC method; details: plasma
[20] = Terminal half life in healthy human at 1500 mg, po administered as single dose measured after 72 hrs by HPLC method; details: in vivo, read-out: beta t1/2 (converted)
[21] = Cmax in healthy human at 1000 mg, po administered as single dose measured after 72 hrs by HPLC method; details: in vivo
[22] = Terminal half life in healthy human at 1750 mg, po administered as single dose measured after 72 hrs by HPLC method; details: in vivo, read-out: beta t1/2 (converted)
Homo sapiens [23] = experiment: Hepatotoxicity in healthy human assessed as elevated bilirubin level at 1000 […], po administered as single dose after 72 hrs; type: toxicity, organism-based; design: route oral; details: in vivo
Homo sapiens [24] = experiment: Toxicity in healthy human assessed as occurrence of dizziness at […], po administered as single dose; type: organism-based; design: route oral; details: in vivo
[25] = AUC (0 to infinity) in healthy human at […], po administered as single dose measured after 72 hrs by HPLC method; type: ADME, organism-based; design: time infinity, route oral; details: plasma; method in brief: as §2
[26] = AUC (0 to t) in healthy human at 500 mg, po administered as single dose measured after 72 hrs by HPLC method; details: plasma
Homo sapiens [27] = experiment: Hepatotoxicity in healthy human assessed as elevated aspartate transaminase level at 1000 […], po administered as single dose after 48 hrs; type: toxicity, organism-based; design: route oral; details: in vivo
[28] = AUC (0 to t) in healthy human at 1500 […], po administered as single dose measured after 72 hrs by HPLC method; type: ADME, organism-based; design: time < 72 hr, route oral; details: plasma; method in brief: as §2
[29] = Relative bioavailability based on AUC (0 to infinity) in healthy human at 1750 […], po administered as single dose by HPLC method; type: ADME, organism-based; details: in vivo; method in brief: as §3
Homo sapiens [30] = experiment: Hepatotoxicity in healthy human assessed as elevated bilirubin level at 1000 […], po administered as single dose after 7 days post dosing; type: toxicity, organism-based; design: route oral; details: in vivo, 168 h
Homo sapiens [31] = experiment: Volume of distribution in healthy human at 250 to 2000 […], po administered as single dose by HPLC method; type: ADME, organism-based; design: route oral; details: in vivo; method in brief: as §1
[32] = Cmax in healthy human at 1500 mg, po administered as single dose measured after 72 hrs by HPLC method; details: in vivo
[33] = Oral clearance in healthy human at 250 to 2000 […] administered as single dose by HPLC method; type: ADME, organism-based; details: in vivo; method in brief: as §1
[34] = Tmax in healthy human at 500 […], po administered as single dose measured after 72 hrs by HPLC method; type: ADME, organism-based; design: route oral; details: in vivo; method in brief: as §2
[35] = Cmax in healthy human at 250 mg, po administered as single dose measured after 72 hrs by HPLC method; details: in vivo
[36] = Relative bioavailability in healthy human at 1500 to 2000 […], po administered as single dose by HPLC method; type: ADME, organism-based; details: in vivo; method in brief: as §1
Homo sapiens [37] = experiment: Hepatotoxicity in healthy human assessed as elevated alkaline phosphatase level at 1000 […], po administered as single dose after 48 hrs; type: toxicity, organism-based; design: route oral; details: in vivo
Homo sapiens [38] = experiment: Toxicity in healthy human assessed as occurrence of headache at […], po administered as single dose; type: organism-based; design: route oral; details: in vivo
Homo sapiens [39] = experiment: Hepatotoxicity in healthy human assessed as elevated bilirubin level at 1000 […], po administered as single dose after 48 hrs; type: toxicity, organism-based; design: route oral; details: in vivo
[40] = Terminal half life in healthy human at 2000 mg, po administered as single dose measured after 72 hrs by HPLC method; details: in vivo, read-out: beta t1/2 (converted)
[41] = Cmax in healthy human at 1750 mg, po administered as single dose measured after 72 hrs by HPLC method; details: in vivo
[42] = Cmax in healthy human at 2000 […], po administered as single dose measured after 72 hrs by HPLC method; type: ADME, organism-based; design: route oral; details: in vivo; method in brief: as §2
[43] = Terminal half life in healthy human at 250 mg, po administered as single dose measured after 72 hrs by HPLC method; details: in vivo, read-out: beta t1/2 (converted)
[44] = Relative bioavailability in healthy human at 1000 […], po administered as single dose by HPLC method; type: ADME, organism-based; details: in vivo; method in brief: as §1
[45] = Relative bioavailability based on AUC (0 to infinity) in healthy human at 1500 […], po administered as single dose by HPLC method; type: ADME, organism-based; details: in vivo; method in brief: as §3
[46] = Terminal half life in healthy human at 1000 mg, po administered as single dose measured after 72 hrs by HPLC method; details: in vivo, read-out: beta t1/2 (converted)
[47] = Tmax in healthy human at 1000 […], po administered as single dose measured after 72 hrs by HPLC method; type: ADME, organism-based; design: route oral; details: in vivo; method in brief: as §2
Homo sapiens [48] = experiment: Hepatotoxicity in healthy human assessed as elevated aspartate transaminase level at 1000 […], po administered as single dose after 72 hrs; type: toxicity, organism-based; design: route oral; details: in vivo

## C[C@@H]([C@H](N)C(=O)N[C@H](C(=O)O)[C@H]1O[C@@H](n2ccc(=O)[nH]c2=O)[C@H](O)[C@@H]1O)[C@H](O)c1ccc(O)cn1 [NIKKOMYCIN]
Homo sapiens [1]
  Activity: Toxic
Homo sapiens [2]
  Tlag: 0.695 h
[3]
  Tmax: 2 h
[4]
  half-life: 2.22 h
[5]
  Tmax: 2 h
[6]
  bioavailability: 41%
[7]
  Tmax: 4 h
[8]
  AUC(0-t) at 72 h: 37400 ng·h/mL
[9]
  AUC(0-inf): 24600 ng·h/mL
[10]
  AUC(0-t) at 72 h: 11300 ng·h/mL
[11]
  AUC(0-inf): 32500 ng·h/mL
[12]
  Cmax: 3990 ng/mL
[13]
  AUC(0-t) at 72 h: 32100 ng·h/mL
[14]
  AUC(0-inf): 30600 ng·h/mL
[15]
  AUC(0-t) at 72 h: 40200 ng·h/mL
[16]
  Ka: 0.000113 s⁻¹
[17]
  Tmax: 4 h
[18]
  AUC(0-inf): 37900 ng·h/mL
[19]
  AUC(0-inf): 40700 ng·h/mL
[20]
  half-life: 2.21 h
[21]
  Cmax: 5140 ng/mL
[22]
  half-life: 2.12 h
Homo sapiens [23]
  Activity: Toxic
Homo sapiens [24]
  Activity: Toxic
[25]
  AUC(0-inf): 11600 ng·h/mL
[26]
  AUC(0-t) at 72 h: 24300 ng·h/mL
Homo sapiens [27]
  Activity: Non-toxic
[28]
  AUC(0-t) at 72 h: 30300 ng·h/mL
[29]
  bioavailability: 47%
Homo sapiens [30]
  Activity: Non-toxic
Homo sapiens [31]
  Vd: 41.5 L
[32]
  Cmax: 4850 ng/mL
[33]
  CL/F: 367 mL/min
[34]
  Tmax: 3 h
[35]
  Cmax: 2210 ng/mL
[36]
  bioavailability: 43.9%
Homo sapiens [37]
  Activity: Non-toxic
Homo sapiens [38]
  Activity: Toxic
Homo sapiens [39]
  Activity: Non-toxic
[40]
  half-life: 2.09 h
[41]
  Cmax: 6440 ng/mL
[42]
  Cmax: 6420 ng/mL
[43]
  half-life: 2.53 h
[44]
  bioavailability: 61.6%
[45]
  bioavailability: 41%
[46]
  half-life: 2.06 h
[47]
  Tmax: 4 h
Homo sapiens [48]
  Activity: Toxic
